Test results from paper PMC5679012 (Chemistry (Weinheim an der Bergstrasse, Germany), 2017).

Test: CO release kinetics by increase of fluorescence intensity in DMSO/PBS
Type: physicochemical
Conditions: fluorescence increase (450 nm); 100 μM; DMSO/PBS (pH = 7.4) 4:1, 37 °C
In short: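 Test compounds of scaffolds I and II were dissolved in DMSO/PBS (pH 7.4, 4:1) at 100 μM final and held at 37 °C. CO release was tracked as the rise in fluorescence intensity at 450 nm, read at successive time points. Each experiment was repeated three times independently.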

SMILES: C#CC(C)(C)NC(=O)C1=C2C(=C(c3ccccc3)C1=O)c1cccc3cccc2c13 [BW-CO-111]
- k, CO release rate: 3.31 ± 0.28 h⁻¹
- t1/2, half-life for CO release: ~12 min
